From PubChem BioAssay
An excerpt weighted towards active compounds, which were near 1.2% of everything screened.
Diaphorase inh – diaphorase inhibition or chemical oxidation counter-screen. diaphorase resazurin-to-resorufin fluorescence, NADH, 16 min; bacterial (C. kluyveri) enzyme, not human. inhibition, % at 20 µM. 190,000 compounds, 0.69% hits. AID 1217;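 active = primary screen inhibition at 20 µM above a set limit, cut at about 50% in these data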
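controls = No-NADH positive control and DMSO neutral control | system = Clostridium kluyveri diaphorase enzyme | timing = reaction incubation of 16 min at room temperature | signal = resorufin fluorescence 544/590 nm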
G6PDH CS – L. mesenteroides G6PDH inhibition counter-screen. 200,000 compounds, 0.12% hits. Purified L. mesenteroides G6PDH, diaphorase/resazurin coupled fluorescence, 45 min. inhibition, % at 5 µM. AID 1020; in the data active = inhibition above about 50%
PfGluPho inh – PfG6PD (Plasmodium falciparum) enzyme inhibition; PfGluPho enzyme, NADPH resazurin-diaphorase fluorescence; inhibition, % at 20 µM; 350,000 compounds, 0.78% hits; AID 504690;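 active = inhibition reaching at least a set limit at 20 µM in the primary screen, cut at about 59% in these data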
HKDC1 inh – blocks human hexokinase HKDC1 activity | inhibition, % at 20 µM | Q2TB90 | 340,000 compounds, 0.16% hits | recombinant HKDC1, G6PDH/diaphorase resazurin coupled fluorescence | AID 493160;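 active = inhibition above about 35% when tested at 20 µM, limit read from the data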
Target sequence (Q2TB90 whole entry, looked up): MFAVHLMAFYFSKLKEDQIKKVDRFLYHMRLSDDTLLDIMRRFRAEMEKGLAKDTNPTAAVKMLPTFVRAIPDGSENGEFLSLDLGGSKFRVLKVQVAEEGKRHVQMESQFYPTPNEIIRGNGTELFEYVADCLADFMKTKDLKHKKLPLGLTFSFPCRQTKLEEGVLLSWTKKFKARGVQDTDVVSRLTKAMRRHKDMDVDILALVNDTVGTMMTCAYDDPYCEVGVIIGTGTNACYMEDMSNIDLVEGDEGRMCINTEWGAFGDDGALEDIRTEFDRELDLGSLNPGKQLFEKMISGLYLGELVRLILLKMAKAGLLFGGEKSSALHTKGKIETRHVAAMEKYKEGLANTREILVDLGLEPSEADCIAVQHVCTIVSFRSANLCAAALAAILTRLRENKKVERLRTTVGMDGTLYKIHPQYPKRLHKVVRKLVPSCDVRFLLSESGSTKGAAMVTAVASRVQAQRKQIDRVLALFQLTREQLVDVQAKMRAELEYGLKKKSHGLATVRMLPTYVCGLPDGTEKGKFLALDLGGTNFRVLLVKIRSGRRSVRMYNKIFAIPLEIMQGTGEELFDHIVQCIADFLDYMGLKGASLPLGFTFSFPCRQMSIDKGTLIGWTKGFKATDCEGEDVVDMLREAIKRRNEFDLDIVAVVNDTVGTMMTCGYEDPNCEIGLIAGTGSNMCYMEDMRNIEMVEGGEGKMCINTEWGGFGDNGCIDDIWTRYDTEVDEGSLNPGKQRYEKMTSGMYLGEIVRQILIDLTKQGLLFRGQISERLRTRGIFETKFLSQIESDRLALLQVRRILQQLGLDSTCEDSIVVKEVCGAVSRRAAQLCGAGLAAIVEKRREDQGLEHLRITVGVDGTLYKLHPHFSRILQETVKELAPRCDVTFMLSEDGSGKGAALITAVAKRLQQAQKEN
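Test system: HK5 enzyme. Quantity: 5 µg/mL HK5 final. Reagent: glucose and ATP substrates. Schedule: 90 min reaction incubation at room temperature, dark. Technique: resazurin-to-resorufin fluorescence via G6PDH and diaphorase coupling, 525/613 nm. Control set: DMSO wells with and without enzyme mix.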
Diaphorase act – counter-screen for diaphorase-based assays: diaphorase activators and chemical reducers; 190,000 compounds, 0.005% hits; AID 1229; Diaphorase/resazurin coupled assay, resorufin fluorescence, 16 min; stronger effect = higher value; 1 = vehicle wells, 0 = NADH-free wells; activation factor at 20 µM;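 active = diaphorase activity raised at least twofold by the compound at 20 µM; inactive = activation factor below 2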
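Assay system: bacterial diaphorase enzyme (C. kluyveri) / Input: enzyme 0.07 U/mL final / Medium: 50 mM HEPES pH 7.4 with 4.542 mM MgCl2, 0.005% Tween 20 / Doses: single compound dose of 20 µM, 1% DMSO final / Incubation: 16 min enzyme reaction, ambient temperature / Signal: fluorescence, excitation 544 nm and emission 590 nm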
PfGluPho conf – confirmation of Plasmodium falciparum G6PD inhibitors; recombinant PfGluPho, NADPH-diaphorase-resazurin fluorescence; shares compounds with PfGluPho inh; 2,400 compounds, 34% hits; inhibition, % at 20 µM; AID 504753;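 active = inhibition of at least 50% at 20 µM in any single replicate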
Diaphorase 10uM – counter-screen for P. falciparum G6PD inhibitors: diaphorase inhibitors, oxidizers; shares compounds with PfGluPho inh; 820 compounds, 39% hits; AID 504862; inhibition, % at 20 µM; diaphorase-coupled resazurin reduction, fluorescence, NADPH 10 uM;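 active = average inhibition reaching 50% or more with the compound at 20 µM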;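 note: resorufin red fluorescence formed as diaphorase reduces resazurin using NADPH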
Diaph ctr 30uM – diaphorase inhibition or oxidation at 30 uM NADPH; AID 504863; 820 compounds, 29% hits; shares compounds with PfGluPho inh; Diaphorase/resazurin coupled assay, resorufin fluorescence; inhibition, % at 20 µM;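 active = inhibition averaging 50% or more, tested at 20 µM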
A number is an active result; 0 = inactive; - = not tested or not shown; ! = not confirmed by another sample.

SMILES	Diaphorase inh	G6PDH CS	PfGluPho inh	HKDC1 inh	Diaphorase act	PfGluPho conf	others
Cc1cc(NCCCCCCCNc2cc(C)nc3cc([N+](=O)[O-])ccc23)c2ccc([N+](=O)[O-])cc2n1	-	-	77.8	0	-	0
Oc1cccc(CN2CCOCC2)c1O	-	-	0	0	-	-
CCCc1nc2c(=O)n(C)c(=O)nc-2n(C)n1	0	56	109	0	0	103	Diaphorase 10uM=98;Diaph ctr 30uM=100
Nc1cc(-c2ccncc2)c[nH]c1=O	65.6	0	63.7	0	0	0
CCOc1ccc(-c2c(=O)n(O)c3ccccc3[n+]2[O-])cc1	-	-	60.9	0	-	0
COc1cc(Oc2ccccc2)nc(N)n1	-	-	0	0	-	-
O=C(Nc1sc2c(c1C(=O)O)CCC2)c1ccccc1	0	0	62.0	0	0	0
Cc1c(Cl)cccc1NC(=O)C1Cc2ccccc2CN1C(=O)c1ccccc1 (configuration not stated)	0	0	81	0	0	0
COc1ccccc1N(C)S(=O)(=O)c1ccc(Cl)c(C(=O)NNC(=O)c2ccccc2O)c1	-	-	0	0	-	-
COc1cc(C)ccc1OCCOCCOc1ccc([N+](=O)[O-])cc1	0	0	0	0	0	-
CCN(CC)c1ccc(NC(=O)COc2ccccc2C)cc1S(=O)(=O)Nc1ccccc1OC	0	0	60.6	0	0	0
CCN(CC)C(=O)C1=C(C)N(Cc2ccc(OC)cc2)C(=O)C(CC(=O)NCc2cccs2)C1 (configuration not stated)	-	-	0	-	-	-
COc1cc2nc(CN3CCN(S(=O)(=O)c4ccccc4[N+](=O)[O-])CC3)[nH]c(=O)c2cc1OC	-	-	0	-	-	-
COc1ccc(NC(=O)c2ccc3c(c2)N(C)CCS3)cc1	-	-	0	0	-	-
CC1CCN(C(=O)Cn2nnc(-c3ccc(C(C)C)cc3)n2)CC1	-	-	0	0	-	-
CC(=O)NCC1(c2ccccc2)CCN(CCCC(=O)c2ccc(F)cc2)CC1	-	-	0	-	-	-
C=CCSc1nc2sc3c(c2c(=O)n1CC)CCc1ccccc1-3	0	0	84	0	0	51	Diaphorase 10uM=0;Diaph ctr 30uM=0
N#CC1=C2SCN(Cc3ccco3)CN2C(=O)CC1c1ccccc1F (configuration not stated)	0	0	67.0	0	0	0
CCOc1ccccc1/C=N/NC(=O)c1c(C)nc2ccc(Br)cn12	-	-	122.6	0	-	97.7	Diaphorase 10uM=93.2;Diaph ctr 30uM=97.3
CCCCCCCCSC1=CC(=O)C(OC)=C(OC)C1=O	-	-	125.0	-	-	86.2	Diaphorase 10uM=67.1;Diaph ctr 30uM=0
COc1cc(-c2nnc3n2N=C(c2ccccc2)CS3)cc(OC)c1OC	0	0	97	0	0	60	Diaphorase 10uM=0;Diaph ctr 30uM=0
O=C(NC1CCCCC1)C(=S)NCCc1ccccc1	0	0	65.4	0	0	0
Cn1cc(CNC(=O)CC2C(=O)NCCN2CC(C)(C)C)cn1 (configuration not stated)	0	0	0	0	0	-
COc1cc(N)c(C(=O)c2nccc3cc(OC)c(OC)cc23)cc1OC	-	-	0	0	-	-
Cn1nc(-c2ccccn2)nc2c(=O)n(C)c(=O)nc1-2	-	-	113	0	-	89	Diaphorase 10uM=98;Diaph ctr 30uM=103
SMILES	Diaphorase inh	G6PDH CS	PfGluPho inh	HKDC1 inh	Diaphorase act	PfGluPho conf	others
COc1ccc(N=Cc2c(O)c3ccccc3n2C(C)=O)cc1	-	-	0	0	-	-
O=C(Nc1sc2c(c1C(=O)O)CCCCC2)c1ccccc1	0	0	80.0	0	0	0
O=C(/C=C/c1ccc(Br)cc1)NC(=S)NNC(=O)c1ccco1	0	0	0	0	0	-
CCOC(=O)c1c(C2COc3ccccc3O2)csc1NC(=O)c1ccco1 (configuration not stated)	0	0	84	0	0	54	Diaphorase 10uM=0;Diaph ctr 30uM=0
Cn1c(SCc2ccccc2)nccc1=O	-	-	0	0	-	-
Cc1cc(-c2nnn(CCCOC(C)(C)C)c2C)ccc1-c1cn(CCCOC(C)(C)C)nn1	-	-	0	-	-	-
CC(=O)N(C(C)=O)c1ccc(Oc2ccc(Oc3ccc(N(C(C)=O)C(C)=O)cc3)cc2)cc1	-	-	0	-	-	-
O=[N+]([O-])c1ccc2c(c1)-c1ccccc1C2O (configuration not stated)	-	-	113.5	-	-	97.3	Diaphorase 10uM=0;Diaph ctr 30uM=0
COc1ccccc1CN1CC(C(=O)NCC2(O)CCCCC2)CCC1=O (configuration not stated)	-	-	0	-	-	-
C[C@@H]1CN([C@@H](C)CO)C(=O)c2cc(C#CCN(C)C)cnc2O[C@H]1CN(C)Cc1ccc2c(c1)OCO2	-	-	0	-	-	-
CC1=CC(=NOC(=O)/C=C/c2ccccc2)C=C(C)C1=O	0	0	75.1	0	0	60.7	Diaphorase 10uM=0;Diaph ctr 30uM=0
COc1c2ccoc2c(OC[C@@H](O)C(C)(C)O)c2oc(=O)ccc12	0	0	0	0	0	-
CC(C)c1ccc(NC(=S)N2CCN(S(=O)(=O)c3ccccc3)CC2)cc1	-	-	0	0	-	-
O=C(CC(=O)N/N=C/c1ccccc1)NCc1ccccc1	0	0	107.4	0	0	71.7	Diaphorase 10uM=67.3;Diaph ctr 30uM=67.2
CC(=O)Oc1cc2c3c(c1)/C(=C1/SC(=S)NC1=O)C(=O)N3C(C)(C)C=C2C	-	-	80	0	-	0
CCOC(=O)c1sc(=S)n(C)c1NC(=O)c1ccccc1C	0	0	0	0	0	-
COc1cccc(C2(c3cccc(OC)c3)CC2C(=O)Nc2ccccc2Cl)c1 (configuration not stated)	0	0	87.6	0	0	0
Cn1c2ccccc2c(=O)c2cc(C#Cc3cccc(N)c3)ccc21	-	-	62.4	0	-	0
CC(=O)c1sc2nsc(SCCN3CCOCC3)c2c1N	-	-	78	0	-	0
O=C(Nc1sc2c(c1C(=O)O)CCCC2)c1cccc(Cl)c1	-	-	61.6	0	-	0
CCCCN(C(=O)COc1ccc(F)cc1)c1c(N)n(CC(C)C)c(=O)[nH]c1=O	-	-	0	-	-	-
Cc1c(NC(=O)CSc2nnc(-c3ccccc3F)o2)c(=O)n(-c2ccccc2)n1C	-	-	0	-	-	-
O=C(O)c1cccc(N2C(=O)CSC2c2ccccc2)c1 (configuration not stated)	-	-	0	0	-	-
COc1ccc2c(C(=O)CCl)c[nH]c2c1	-	-	0	0	-	-
CCCCCC(=O)N1C[C@H](n2cc(C3CC3)nn2)[C@@H](O)C[C@@H]1c1ccc(Cl)cc1	-	-	0	-	-	-
Cn1c(=N)n(CC(O)c2cccc3ccccc23)c2ccccc21 (configuration not stated)	0	0	79.5	0	0	62.5	Diaphorase 10uM=62.7;Diaph ctr 30uM=51.5
